# According to ChEMBL document CHEMBL5338787, “Discovery of Novel Bruton's Tyrosine Kinase PROTACs with Enhanced Selectivity and Cellular Efficacy” (J Med Chem, 2023):
# The source made the active and inactive calls. The rule behind the calls is not given here.
# Key:
# TMD8 [1] = assay: Cytotoxicity against human TMD8 cells incubated for 48 hrs by celltitre glo 2.0 assay; assay type: functional, cell-based; settings: TMD8, 48 h
# [2] = Cytotoxicity against human MINO cells incubated for 48 hrs by celltitre glo 2.0 assay; assay type: functional, cell-based
# [3] = biological target: T1, Protein cereblon/Tyrosine-protein kinase BTK (Homo sapiens, UniProt Q06187+Q96SW2); assay: PROTAC activity at BTK/CRBN protein protein interaction in human Ramos cell assessed as degradation of BTK incubated for 17 hrs measured by Western blot analysis; assay type: cell-based
# Summary of the method: (§1)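 Ramos or JeKo-1 cells (2 × 10^6 per well) were exposed for 17 h to 3000–0.15 nM PROTAC in 3-fold steps. Cells were lysed and analysed by western blot, with BTK normalised to β-actin. DC50 and Dmax come from the dose-response; DC50 is the mean ± SD of two independent experiments.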
# Target sequence in this assay (Q06187 whole entry): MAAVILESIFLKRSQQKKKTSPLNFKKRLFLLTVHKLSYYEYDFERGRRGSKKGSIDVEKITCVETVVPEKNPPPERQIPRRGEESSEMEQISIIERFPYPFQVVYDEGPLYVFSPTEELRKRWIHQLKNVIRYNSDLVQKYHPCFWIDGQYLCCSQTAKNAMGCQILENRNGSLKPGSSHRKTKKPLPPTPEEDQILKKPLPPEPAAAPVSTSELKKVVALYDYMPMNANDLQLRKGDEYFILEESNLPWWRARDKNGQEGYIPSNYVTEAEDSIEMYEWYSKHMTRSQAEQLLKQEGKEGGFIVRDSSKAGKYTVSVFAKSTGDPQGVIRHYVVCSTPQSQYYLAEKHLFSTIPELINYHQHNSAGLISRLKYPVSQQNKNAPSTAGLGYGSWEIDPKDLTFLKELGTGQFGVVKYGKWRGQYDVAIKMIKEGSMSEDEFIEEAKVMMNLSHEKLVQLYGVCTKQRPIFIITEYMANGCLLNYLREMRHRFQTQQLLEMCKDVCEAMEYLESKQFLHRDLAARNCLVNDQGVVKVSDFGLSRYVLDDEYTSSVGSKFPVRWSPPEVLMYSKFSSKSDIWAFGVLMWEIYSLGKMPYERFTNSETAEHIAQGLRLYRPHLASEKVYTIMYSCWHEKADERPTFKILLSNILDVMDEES
# Target sequence in this assay (Q96SW2 whole entry): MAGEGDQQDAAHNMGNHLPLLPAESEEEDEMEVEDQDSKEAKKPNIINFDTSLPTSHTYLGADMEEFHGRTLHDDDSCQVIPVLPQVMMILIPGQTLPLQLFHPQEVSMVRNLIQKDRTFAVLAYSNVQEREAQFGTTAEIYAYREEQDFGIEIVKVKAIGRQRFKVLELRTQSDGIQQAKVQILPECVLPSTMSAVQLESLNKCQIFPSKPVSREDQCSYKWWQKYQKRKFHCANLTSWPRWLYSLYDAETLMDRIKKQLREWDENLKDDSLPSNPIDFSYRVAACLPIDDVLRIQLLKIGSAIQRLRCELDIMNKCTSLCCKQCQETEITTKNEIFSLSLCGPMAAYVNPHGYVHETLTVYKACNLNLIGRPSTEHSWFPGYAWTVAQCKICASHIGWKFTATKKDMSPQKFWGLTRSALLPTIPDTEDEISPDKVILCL
# [4] = biological target: T1, Protein cereblon/Tyrosine-protein kinase BTK; assay: PROTAC activity at BTK/CRBN protein protein interaction in human Ramos cell assessed as degradation of BTK incubated for 17 hrs measured by Western blot analysis relative to control; assay type: cell-based; summary of the method: as §1
# Target sequence in this assay (Q06187 2-659 limits assumed): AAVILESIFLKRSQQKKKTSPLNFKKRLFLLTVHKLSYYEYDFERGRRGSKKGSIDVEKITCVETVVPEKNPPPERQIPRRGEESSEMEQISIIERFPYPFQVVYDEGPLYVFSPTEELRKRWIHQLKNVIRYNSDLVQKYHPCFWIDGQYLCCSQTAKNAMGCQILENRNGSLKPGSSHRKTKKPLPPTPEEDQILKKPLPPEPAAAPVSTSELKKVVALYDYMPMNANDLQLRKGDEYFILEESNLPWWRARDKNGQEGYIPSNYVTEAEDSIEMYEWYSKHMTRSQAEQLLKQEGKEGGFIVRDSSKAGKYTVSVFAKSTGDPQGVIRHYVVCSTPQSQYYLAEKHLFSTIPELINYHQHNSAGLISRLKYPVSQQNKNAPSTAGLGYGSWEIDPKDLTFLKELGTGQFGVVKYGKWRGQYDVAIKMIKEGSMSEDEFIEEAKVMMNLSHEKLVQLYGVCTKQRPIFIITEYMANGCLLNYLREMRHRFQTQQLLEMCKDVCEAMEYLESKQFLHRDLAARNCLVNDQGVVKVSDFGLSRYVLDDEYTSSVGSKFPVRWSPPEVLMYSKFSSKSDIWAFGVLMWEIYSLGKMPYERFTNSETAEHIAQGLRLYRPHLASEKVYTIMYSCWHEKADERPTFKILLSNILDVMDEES
# Target sequence in this assay (Q96SW2 whole entry partner): as the sequence (Q96SW2 whole entry) above
# [5] = biological target: T1, Protein cereblon/Tyrosine-protein kinase BTK; assay: PROTAC activity at BTK/CRBN protein protein interaction in human JeKo-1 cell assessed as degradation of BTK incubated for 17 hrs measured by Western blot analysis relative to control; assay type: cell-based; summary of the method: as §1
# Target sequence in this assay (Q06187 2-659 limits assumed): as the sequence (Q06187 2-659 limits assumed) above
# Target sequence in this assay (Q96SW2 whole entry partner): as the sequence (Q96SW2 whole entry) above
# [6] = biological target: T1, Protein cereblon/Tyrosine-protein kinase BTK; assay: PROTAC activity at BTK/CRBN protein protein interaction in human JeKo-1 cell assessed as degradation of BTK incubated for 17 hrs measured by Western blot analysis; assay type: cell-based; summary of the method: as §1
# Target sequence in this assay (Q06187 whole entry): as the sequence (Q06187 whole entry) above
# Target sequence in this assay (Q96SW2 whole entry): as the sequence (Q96SW2 whole entry) above
# TMD8 [7] = assay: Induction of apoptosis in human TMD8 cells measured after 48 hrs by Annexin-V/propidium iodide staining based flow cytometric analysis; assay type: functional, cell-based; settings: dose 0.15-3000 nM
# Summary of the method: (§2)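 Cells plated at 2 × 10^6 per well and treated 48 h at 3,000–0.15 nM (3-fold dilutions) or 1% DMSO. Harvested, washed in cold PBS, stained with Annexin V Alexa Fluor 488/propidium iodide, analysed by flow cytometry for % live, apoptotic and necrotic cells. Mean of two independent experiments.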
# MINO [8] = assay: Induction of apoptosis in human MINO cells at 0.15 to 3000 nM for 48 hrs by Annexin-V/propidium iodide staining based flow cytometric analysis; assay type: functional, cell-based; settings: dose 0.15-3000 nM; summary of the method: as §2
# [9] = biological target: Tyrosine-protein kinase CSK (Homo sapiens) (UniProt P41240); assay: Degradation of CSK in human TMD8 cells by measuring protein level at 111 nM for 6 hrs using label free proteomic analysis; assay type: cell-based
# Sequence of Tyrosine-protein kinase CSK (Homo sapiens) (P41240 2-450 limits assumed): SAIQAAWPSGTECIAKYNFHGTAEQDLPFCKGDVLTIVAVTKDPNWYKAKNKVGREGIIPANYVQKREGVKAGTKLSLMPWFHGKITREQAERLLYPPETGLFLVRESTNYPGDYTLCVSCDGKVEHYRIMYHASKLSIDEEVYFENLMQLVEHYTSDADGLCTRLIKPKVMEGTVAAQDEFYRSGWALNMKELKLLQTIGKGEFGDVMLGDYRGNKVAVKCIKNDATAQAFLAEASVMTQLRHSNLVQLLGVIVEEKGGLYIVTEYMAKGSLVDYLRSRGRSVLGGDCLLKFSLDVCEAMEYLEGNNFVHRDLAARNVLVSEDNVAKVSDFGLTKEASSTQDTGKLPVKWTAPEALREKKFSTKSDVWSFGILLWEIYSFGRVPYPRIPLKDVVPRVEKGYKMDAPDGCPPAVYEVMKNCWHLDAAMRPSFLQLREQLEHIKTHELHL
# Summary of the method: (§3)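 TMD8 cells (2 × 10^6) given 111 nM or DMSO for 6 h in duplicate. Lysed in 5% SDS/50 mM TEAB pH 8.5. 200 μg protein reduced (10 mM DTT, 55 °C, 30 min), alkylated (50 mM iodoacetamide), S-Trap processed, then LC-MS/MS. Label-free matched-peptide quantitation against DMSO, human UniProt; Benjamini–Hochberg-corrected p-values.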
# [10] = biological target: Tyrosine-protein kinase FRK (Homo sapiens) (UniProt P42685); assay: Degradation of FRK in human TMD8 cells by measuring protein level at 111 nM for 6 hrs using label free proteomic analysis; assay type: cell-based; summary of the method: as §3
# Sequence of Tyrosine-protein kinase FRK (Homo sapiens) (P42685 whole entry): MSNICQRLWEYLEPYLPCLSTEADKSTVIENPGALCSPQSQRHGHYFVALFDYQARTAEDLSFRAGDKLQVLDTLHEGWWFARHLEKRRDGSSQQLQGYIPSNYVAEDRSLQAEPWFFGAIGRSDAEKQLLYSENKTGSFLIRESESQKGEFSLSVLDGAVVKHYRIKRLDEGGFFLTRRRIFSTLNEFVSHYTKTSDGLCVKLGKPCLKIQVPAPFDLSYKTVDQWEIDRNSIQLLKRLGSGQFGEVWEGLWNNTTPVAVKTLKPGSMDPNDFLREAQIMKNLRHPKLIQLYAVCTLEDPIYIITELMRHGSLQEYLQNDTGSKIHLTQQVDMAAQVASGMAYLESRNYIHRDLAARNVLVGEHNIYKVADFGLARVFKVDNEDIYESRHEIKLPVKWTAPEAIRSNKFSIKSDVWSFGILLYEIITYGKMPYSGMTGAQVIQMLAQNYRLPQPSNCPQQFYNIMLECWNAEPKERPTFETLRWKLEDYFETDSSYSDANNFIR
# [11] = biological target: DNA-binding protein Ikaros (Homo sapiens) (UniProt Q13422); assay: Degradation of IKZF1 in human TMD8 cells by measuring protein level at 111 nM for 6 hrs using label free proteomic analysis; assay type: cell-based; summary of the method: as §3
# Sequence of DNA-binding protein Ikaros (Homo sapiens) (Q13422 whole entry): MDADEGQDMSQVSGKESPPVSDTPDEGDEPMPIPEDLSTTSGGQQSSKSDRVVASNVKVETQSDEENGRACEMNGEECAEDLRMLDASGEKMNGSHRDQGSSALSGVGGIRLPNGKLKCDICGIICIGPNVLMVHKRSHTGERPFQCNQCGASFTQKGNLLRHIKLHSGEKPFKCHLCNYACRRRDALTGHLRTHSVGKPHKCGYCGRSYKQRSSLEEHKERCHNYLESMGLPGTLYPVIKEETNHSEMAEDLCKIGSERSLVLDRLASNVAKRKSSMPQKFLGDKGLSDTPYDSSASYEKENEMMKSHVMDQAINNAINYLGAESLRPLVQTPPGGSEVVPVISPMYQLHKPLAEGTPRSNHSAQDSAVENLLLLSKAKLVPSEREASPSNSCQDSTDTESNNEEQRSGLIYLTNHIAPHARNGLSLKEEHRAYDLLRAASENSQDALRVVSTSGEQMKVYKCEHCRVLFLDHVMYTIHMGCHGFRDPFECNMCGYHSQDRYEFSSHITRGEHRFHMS
# [12] = biological target: Zinc finger protein Aiolos (Homo sapiens) (UniProt Q9UKT9); assay: Degradation of IKZF3 in human TMD8 cells by measuring protein level at 111 nM for 6 hrs using label free proteomic analysis; assay type: cell-based; summary of the method: as §3
# Sequence of Zinc finger protein Aiolos (Homo sapiens) (Q9UKT9 whole entry): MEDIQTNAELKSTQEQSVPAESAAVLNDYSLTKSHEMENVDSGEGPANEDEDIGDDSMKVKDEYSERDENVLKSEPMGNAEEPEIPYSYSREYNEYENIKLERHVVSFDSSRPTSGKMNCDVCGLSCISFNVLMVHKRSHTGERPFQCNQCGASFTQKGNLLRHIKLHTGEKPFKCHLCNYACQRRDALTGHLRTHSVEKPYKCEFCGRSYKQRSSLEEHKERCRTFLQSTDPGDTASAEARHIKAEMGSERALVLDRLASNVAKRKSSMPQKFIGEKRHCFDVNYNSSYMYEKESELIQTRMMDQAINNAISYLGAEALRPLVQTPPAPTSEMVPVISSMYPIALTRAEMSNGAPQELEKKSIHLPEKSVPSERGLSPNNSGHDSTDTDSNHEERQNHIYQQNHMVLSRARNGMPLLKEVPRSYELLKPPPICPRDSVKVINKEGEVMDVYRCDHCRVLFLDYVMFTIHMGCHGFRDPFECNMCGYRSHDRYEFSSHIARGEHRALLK
# [13] = biological target: T2, Zinc finger protein 280D (Homo sapiens) (UniProt Q6N043); assay: Degradation of […] in human TMD8 cells by measuring protein level at 111 nM for 6 hrs using label free proteomic analysis; assay type: cell-based; summary of the method: as §3
# T2 sequence (whole entry): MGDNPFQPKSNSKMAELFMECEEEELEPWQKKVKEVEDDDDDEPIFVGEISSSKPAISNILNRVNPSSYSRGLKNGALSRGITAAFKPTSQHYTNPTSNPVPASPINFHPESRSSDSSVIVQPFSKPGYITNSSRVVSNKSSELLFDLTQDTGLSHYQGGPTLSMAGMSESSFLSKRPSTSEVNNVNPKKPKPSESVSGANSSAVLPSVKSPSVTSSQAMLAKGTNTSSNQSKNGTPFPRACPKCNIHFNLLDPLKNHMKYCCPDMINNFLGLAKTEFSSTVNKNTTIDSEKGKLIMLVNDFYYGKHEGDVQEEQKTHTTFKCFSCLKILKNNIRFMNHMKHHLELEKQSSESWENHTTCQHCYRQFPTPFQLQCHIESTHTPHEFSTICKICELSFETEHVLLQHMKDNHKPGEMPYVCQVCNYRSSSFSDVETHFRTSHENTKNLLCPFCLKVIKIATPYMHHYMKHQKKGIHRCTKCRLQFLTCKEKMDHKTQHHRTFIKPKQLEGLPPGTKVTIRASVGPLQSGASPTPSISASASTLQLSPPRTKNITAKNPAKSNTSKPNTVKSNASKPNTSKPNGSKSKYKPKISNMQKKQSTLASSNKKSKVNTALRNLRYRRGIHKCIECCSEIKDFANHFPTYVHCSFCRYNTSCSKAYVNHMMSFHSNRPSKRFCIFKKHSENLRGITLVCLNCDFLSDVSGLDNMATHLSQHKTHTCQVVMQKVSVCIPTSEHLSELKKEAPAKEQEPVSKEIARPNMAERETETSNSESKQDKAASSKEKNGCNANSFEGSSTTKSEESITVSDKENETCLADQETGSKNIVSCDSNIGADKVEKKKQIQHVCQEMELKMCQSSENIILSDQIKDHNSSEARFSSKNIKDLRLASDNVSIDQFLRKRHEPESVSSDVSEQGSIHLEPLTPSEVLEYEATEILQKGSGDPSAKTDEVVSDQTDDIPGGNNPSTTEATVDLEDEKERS
# [14] = biological target: Eukaryotic peptide chain release factor GTP-binding subunit ERF3A (Homo sapiens) (UniProt P15170); assay: Degradation of […] in human TMD8 cells by measuring protein level at 111 nM for 6 hrs using label free proteomic analysis; assay type: cell-based; summary of the method: as §3
# Sequence of Eukaryotic peptide chain release factor GTP-binding subunit ERF3A (Homo sapiens) (P15170 whole entry): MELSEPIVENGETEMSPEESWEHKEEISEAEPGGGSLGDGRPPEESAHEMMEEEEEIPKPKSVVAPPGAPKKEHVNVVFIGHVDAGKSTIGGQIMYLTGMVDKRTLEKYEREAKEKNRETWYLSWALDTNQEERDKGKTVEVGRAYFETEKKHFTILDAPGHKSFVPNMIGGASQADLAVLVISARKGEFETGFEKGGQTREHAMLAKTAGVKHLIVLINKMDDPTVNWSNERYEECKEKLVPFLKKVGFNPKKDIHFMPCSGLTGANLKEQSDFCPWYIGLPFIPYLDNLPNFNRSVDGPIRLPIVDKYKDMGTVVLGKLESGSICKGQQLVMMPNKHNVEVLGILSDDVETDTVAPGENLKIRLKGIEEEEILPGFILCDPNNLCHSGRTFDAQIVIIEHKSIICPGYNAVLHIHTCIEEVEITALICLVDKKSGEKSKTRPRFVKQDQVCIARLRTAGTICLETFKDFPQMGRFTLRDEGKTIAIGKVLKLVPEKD
# MINO [15] = assay: Induction of apoptosis in human MINO cells measured after 48 hrs by Annexin-V/propidium iodide staining based flow cytometric analysis; assay type: functional, cell-based; settings: dose 0.15-3000 nM; summary of the method: as §2
Structure (SMILES),IC50 [2],DC50 [3],Emax [4],Emax [5],DC50 [6],also measured
Cc1c(NC(=O)c2ccc(C(C)(C)C)cc2)cccc1-c1cn(C)c(=O)c(Nc2ccc(C(=O)N3CCN(CCCCCCNC(=O)CNc4cccc5c4C(=O)N(C4CCC(=O)NC4=O)C5=O)CC3)cc2)n1 (configuration not stated),10.9 nM,,,,,IC50 (TMD8 [1]): 5.1 nM
C[C@H]1CN(C(=O)CCCCCCOCCOCC(=O)Nc2cccc3c2C(=O)N(C2CCC(=O)NC2=O)C3=O)CCN1c1ccc(Nc2cc(-c3ccnc(N4CCn5c(cc6c5CC(C)(C)C6)C4=O)c3CO)cn(C)c2=O)nc1 (some centres not stated),,6.6 nM,97.1%,97.7%,,
C[C@H]1CN(C(=O)CNc2cccc3c2CN(C2CCC(=O)NC2=O)C3=O)CCN1c1ccc(Nc2cc(-c3ccnc(N4CCn5c(cc6c5CC(C)(C)C6)C4=O)c3CO)cn(C)c2=O)nc1 (some centres not stated),,3.6 nM,89.8%,89.2%,4.6 nM,
C[C@H]1CN(C2COC2)CCN1c1ccc(Nc2cc(-c3ccnc(N4CCn5c(cc6c5CC(C)(C)C6)C4=O)c3CO)cn(C)c2=O)nc1 [FENEBRUTINIB],7.8 nM,,,,,Activity (TMD8 [7]): Dose-Dependent Effect; Activity (MINO [8]): inactive
Nc1ncnc2c1c(-c1ccc(Oc3ccccc3)cc1)nn2[C@@H]1CCCN(C(=O)c2cn(CCOCCOCCOCCNc3cccc4c3C(=O)N(C3CCC(=O)NC3=O)C4=O)nn2)C1 (some centres not stated),10.4 nM,,,,,Activity [9]: Active; Activity [10]: Active; Activity [11]: Active; Activity [12]: Active; Activity [13]: Active; Activity [14]: inactive; IC50 (TMD8 [1]): 15 nM
C[C@H]1CN(CCCCCCOCCOCC(=O)Nc2cccc3c2C(=O)N(C2CCC(=O)NC2=O)C3=O)CCN1c1ccc(Nc2cc(-c3ccnc(N4CCn5c(cc6c5CC(C)(C)C6)C4=O)c3CO)cn(C)c2=O)nc1 (some centres not stated),,7 nM,95.6%,96.9%,9.7 nM,
Cn1cc(-c2ccnc(N3CCn4c(cc5c4CC(C)(C)C5)C3=O)c2CO)cc(Nc2ccc(N3CCN(CCCCCCOCCOCC(=O)Nc4cccc5c4C(=O)N(C4CCC(=O)NC4=O)C5=O)CC3)cn2)c1=O (configuration not stated),,5.3 nM,97.2%,97.7%,6.8 nM,
C[C@H]1CN(C(=O)CCCCCCCCCNc2cccc3c2C(=O)N(C2CCC(=O)NC2=O)C3=O)CCN1c1ccc(Nc2cc(-c3ccnc(N4CCn5c(cc6c5CC(C)(C)C6)C4=O)c3CO)cn(C)c2=O)nc1 (some centres not stated),,31.2 nM,94%,97.1%,32.1 nM,
C[C@H]1CN(C(=O)CCCNc2cccc3c2C(=O)N(C2CCC(=O)NC2=O)C3=O)CCN1c1ccc(Nc2cc(-c3ccnc(N4CCn5c(cc6c5CC(C)(C)C6)C4=O)c3CO)cn(C)c2=O)nc1 (some centres not stated),,0.9 nM,95.7%,97.4%,1 nM,
Nc1cccc2c1C(=O)N(C1CCC(=O)NC1=O)C2=O (configuration not stated),,,,,,Activity (MINO [15]): Dose-Dependent Effect
